The values that follow come from ChEMBL document CHEMBL4513216, “Probing the Open Global Health Chemical Diversity Library for Multistage-Active Starting Points for Next-Generation Antimalarials” (ACS Infect Dis, 2020).

Each structure is given as a SMILES string.

This series can be described thus: Toxicity liver stage against HepG2, at 10uM. It is filed as cell-based. Also noted: test concentration 10 uM, cell line HepG2-A16-CD81EGFP. To be noted: human, HepG2-A16-CD81EGFP cells; read-out: INHIBITION
In outline: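 Uninfected HepG2-A16-CD81EGFP cells, 3 × 10^3 per well, 1536-well, plated on prespotted compound at 10 μM final, parasite-free screening media added to match infected plates; puromycin 10 μM positive, DMSO 0.5% negative; run in parallel with 48 h PbLuc assay at 37 °C, 5% CO2; viability by CellTiter-Glo luminescence, normalized to controls.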
For the compound `FC(F)(F)c1[nH]nc2c1CN(Cc1ccccc1)CC2`, the cytotoxicity at 10 µM was 11.8%. On to `c1ccc(C2CCN(c3cncc(-n4cccn4)n3)CC2)cc1`, for which the cytotoxicity at 10 µM was -15.3%.

Regarding `O=C(NC1CCCC1)O[C@H]1COCCN(c2nc3ccccc3s2)C1`, the cytotoxicity at 10 µM was -0.655%. On to `CC(C)N1CCN(C)CC1c1nnc2ccc(C(=O)N3CCCC3)cn12` (stereo unspecified), for which the cytotoxicity at 10 µM is -145%. As to `COc1ccc(-c2c(C)nn3c(=N)c(C#N)n[nH]c23)cc1OC`, the cytotoxicity at 10 µM was 8.29%. As for `Cc1cccc(NC2CCc3c2[nH]c(=O)n(C2CCCCC2)c3=O)c1C` (stereo unspecified), the cytotoxicity at 10 µM was found to be 5.05%. On to `Cc1cnc(NC(=O)c2csc(NCC(C)C)n2)s1`, for which the cytotoxicity at 10 µM was 34.4%. Regarding `Cc1[nH]/c(=N\C(=O)c2csc(NC3CCCC3)n2)sc1C`, the cytotoxicity at 10 µM was found to be 38.8%.

Consider `Oc1cc(C2CCCCN2Cc2cccs2)nc(-c2ccccn2)n1` (stereo unspecified), for which the cytotoxicity at 10 µM came to 39.1%. With `COc1cccc(OC)c1CNC(Cc1ccsc1)c1ccc(C)cn1` (stereo unspecified) the figure was 2.75%. As for `CN1CCc2nc(C3CCN(C(=O)CCC4CCCC4)CC3)ncc2C1`, the cytotoxicity at 10 µM is -3.06%. With `Cc1cc(-c2cnc(NCc3cccnc3)nc2C(C)(C)C)on1` the figure was 49.6%; with `CC(C)(C)OC(=O)N1CCCN(Cc2ccon2)c2ccccc21`, 11.1%; with `CN1CCN(c2ccc(NCc3ccc(OC(F)(F)F)cc3)cn2)CC1`, 14.9%. As for `CCCn1c(=O)n(CCC(=O)N(C)Cc2ccc(C)o2)c2ccccc21`, the figure is -3.26%; as for `NC(=O)N1CCCN(C2CCc3ccc(F)cc32)CC1` (stereo unspecified), 3.93%.

For `Cc1cc(CN(C)Cc2csc(-c3ccc(C(C)C)cc3)n2)no1`, the cytotoxicity at 10 µM came to 41.1%. As for `CC(CNC(=O)c1ccc(C#N)cc1)N1CCc2ccccc21` (stereo unspecified), the figure is 2.84%; as for `CN(C)c1cc(C(=O)NCc2cccnc2-n2cncn2)ccn1`, 8.15%. As for `CN(C)c1ncccc1NC(=O)C1CN(Cc2ccccc2)CCO1` (stereo unspecified), the figure is 0.499%; as for `Cc1n[nH]c(C)c1C1COCCN1C(=O)Cc1ccccc1F` (stereo unspecified), -2.46%.

On to `Cc1ccc(C)c(OC2CCN(C(=O)CNc3ccccc3Cl)CC2)c1`, for which the cytotoxicity at 10 µM came out at 40.2%. As for `Cc1nc2ccccc2nc1NCc1cccc(OCC2CCCO2)c1` (stereo unspecified), the figure is 44.3%. In the case of `CC(C)n1nc2c(cc1=O)CN(c1ncnc3ccsc13)CC2`, the cytotoxicity at 10 µM came to 60.6%.

On to `O=S(=O)(c1cccnc1)N1CCN(CC(O)c2ccccc2)CC1` (stereo unspecified), for which the cytotoxicity at 10 µM is 0.871%. As for `CS(=O)(=O)c1cccc(OCC(=O)N2CCCC2c2ccccc2Cl)c1` (stereo unspecified), the cytotoxicity at 10 µM was found to be 4.36%.

In the case of `COCC(=O)Nc1nccn1Cc1ccc(Br)cc1`, the cytotoxicity at 10 µM was -55.1%. Turning to `Cc1nc(CN2CCCC(Nc3ncnc4c3CCC4)C2)no1` (stereo unspecified), the cytotoxicity at 10 µM was determined as 34.3%. With `CC(=O)c1c(F)cccc1N1CCC(Cc2cccnc2)CC1` the figure was 43.6%; with `Cc1cnn(CC2CN(c3ncnc4ccsc34)CCO2)c1` (stereo unspecified), 53.2%. As for `COCC(=O)N1C[C@H]2CCC[C@@]2(COC)C1`, the figure is 5.93%. With `CC(=O)N1CCOC2(CCN(C(=O)C3CC3)CC2)C1` the figure was -106%; with `CN1CCN(Cc2cn3c(n2)CN(Cc2ccncc2)CC3)CC1`, -94.8%. For the compound `Cc1[nH]c2ccccc2c1-c1ccnc(N[C@@H](C)CO)n1`, the cytotoxicity at 10 µM is -6.52%. Consider `CSc1nccc(N2CCC3(CCCN(Cc4ccc(F)cc4)C3)C2)n1` (stereo unspecified), for which the cytotoxicity at 10 µM is 9.5%. With `c1ccc(C2CCN(c3ncnc4c3CCNC4)CC2)cc1` the figure was 5.03%. As for `COc1cccc(CN2CCC(CO)(Cc3ccc(Cl)cc3)CC2)c1O`, the figure is -133%. With `CCOc1ccc(CN(CCOC)c2nc(C)nc3oc(C)nc23)cc1` the figure was -30.2%. Consider `CCn1ncc(CNC(=O)c2cn(CCC3CCCCN3)nn2)c1C` (stereo unspecified), for which the cytotoxicity at 10 µM came out at 2.72%. As for `Cc1cc(Cl)ccc1C(=O)C1CCCN(Cc2cnc(N(C)C)s2)C1` (stereo unspecified), the figure is -13.1%; as for `Cc1nn(C)c2nc(N(CCOc3ccccc3)CC3CCCO3)sc12` (stereo unspecified), 46.8%; as for `COc1cc(Oc2cnc3ccccc3n2)ccc1CN1CCCC1`, 5.27%.

`Cc1ncsc1-c1ccn(CC(=O)Nc2cnn(C)n2)n1`: the cytotoxicity at 10 µM amounted to 93.8%. As for `Cc1nn(-c2ccccc2)c(C)c1-c1ccnc(N2CCCNCC2)n1`, the figure is -9.5%; as for `Cc1cc(C(F)(F)F)nn1CCNC(=O)C(C)n1ccnc1C(C)C` (stereo unspecified), -5.24%; as for `CCc1ccc(C2CC(=O)Nc3cc(NS(C)(=O)=O)ccc32)o1` (stereo unspecified), 86%. Consider `CCS(=O)(=O)CCNC1CCN(c2nc3ccc(Cl)cc3s2)CC1`, for which the cytotoxicity at 10 µM amounted to 32%. On to `Cc1cc(N2CCCC(c3[nH]ncc3Cc3ccccc3)C2)nc(N)n1` (stereo unspecified), for which the cytotoxicity at 10 µM worked out at 57.1%. As for `CC(C)c1cc(C2CCN(C(=O)Cn3cnc4ccccc43)CC2)[nH]n1`, the figure is 51.8%.

For the compound `Cc1ccc(OC2CCN(CCn3cncn3)CC2)cc1`, the cytotoxicity at 10 µM is -1.67%. As for `O=C(C1CCOCC1)N1CCC(OCc2cccnc2)CC1`, the figure is 2.12%. As for `COc1ccccc1OCc1cc(C(=O)NC[C@@H]2CCCN2)n[nH]1`, the figure is -3.81%; as for `CNc1nc(C)c(C(=O)N2C[C@@H](C(=O)O)[C@H](C3CC3)C2)s1`, 4.29%; as for `CC(c1cccc(-c2nccn2CCc2cn[nH]c2)c1)N(C)C` (stereo unspecified), -4.83%. As for `COc1ccc2cc(C3CN(C(=O)N(C)C)CCO3)ccc2c1` (stereo unspecified), the figure is 4.26%; as for `Nc1nccc(N2CCCC(CO)(CCOc3ccccc3)C2)n1` (stereo unspecified), 46.7%; as for `CCc1c(C)nc2cc(C3CCN(Cc4ccccc4F)C3)nn2c1O` (stereo unspecified), 1.7%. As for `Cc1nn(C)c(Cl)c1C1CCCN1C(=O)c1ccc(C(N)=O)cn1` (stereo unspecified), the cytotoxicity at 10 µM was -32%. For `CCOC(=O)c1ccc(S(=O)(=O)NCc2cccnc2N(C)C)cc1`, the cytotoxicity at 10 µM worked out at 32.1%. Turning to `N#Cc1ccc(CN2CCN(C(=O)c3cc(C4CC4)[nH]n3)CC2)cc1`, the cytotoxicity at 10 µM amounted to 18.9%.

Take `CCCS(=O)(=O)N1CCC2(CC1)CCn1c(-c3cnn(C)c3)cnc12`: the cytotoxicity at 10 µM was -142%. With `CC(=O)N1CC[C@H]2[C@H](C[C@@H](Cn3cncn3)N2c2nccs2)C1`, the cytotoxicity at 10 µM is -140%.

On to `COc1cc(N2CC[C@@H](O)[C@@H]2Cc2cccnc2)ncn1`, for which the cytotoxicity at 10 µM is -77.9%. Consider `COc1cccc(-c2noc(C3CCN(Cc4ccccc4F)C3)n2)c1` (stereo unspecified), for which the cytotoxicity at 10 µM is -2.06%. Take `COc1cc(N2CCCC3(CCN(c4cccnc4)C3=O)C2)ncn1` (stereo unspecified): the cytotoxicity at 10 µM was -103%. `CN(C)CC(=O)N1CCC2(CC1)CN(c1ncccn1)CCO2`: the cytotoxicity at 10 µM is -68.7%.

Regarding `CNC(=O)c1cc2c(nc1NCC(C)C)CCN(CC1CC1)CC2`, the cytotoxicity at 10 µM is -158%.

Turning to `COc1cc(N2CCC3(CCCN(Cc4ccccn4)C3)C2)ncn1` (stereo unspecified), the cytotoxicity at 10 µM is -88.6%. Turning to `NC(=O)N1CCC2(CCN(C(=O)c3cccnc3)CC2)C1`, the cytotoxicity at 10 µM is -83%. In the case of `Cc1nccc(NCc2cncc3c2CCN(CC2CC2)C3)n1`, the cytotoxicity at 10 µM is -92.4%. In the case of `CCN1CCn2c(-c3cccc(F)c3)cnc2C12CCN(C(C)=O)CC2`, the cytotoxicity at 10 µM was -1.09%.
